Sampled rows, rich in hits. Any-hit rate of the full collection: about 5.1%.
M1 ag: M1 muscarinic receptor agonists, primary screen, CHO-M1 cells, Fluo-4 calcium, agonist mode | Muscarinic acetylcholine receptor M1 | Fluo-4 calcium fluorescence; stronger effect = higher value | B-score at 10 µM | 3% of 64,000 active | AID 626, 2007;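 active means fluorescence rise, raw or as B-score row- and column-corrected plate score, outside the 99.7% band of its plate's samples, either direction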
M1 antag: antagonists of rat M1 muscarinic receptor | Muscarinic acetylcholine receptor M1 (Rattus norvegicus), P08482 | CHO-M1 cells, Fluo-4 calcium, ACh EC80 antagonist mode; stronger effect = lower value | B-score at 10 µM | 3.4% of 64,000 active;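 active means calcium fluorescence response, raw or row-and-column corrected B-score, differing from the plate sample mean either way at a set confidence level, mostly lower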
Ecoli WT expand: growth inhibitors of wild-type E. coli, primary screen, strain BW25113, expanded library, OD600 | OD600 absorbance | 0.15% of 98,000 active | growth inhibition, % at 100 µM;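 active means growth inhibition above about 50% at one test dose, limit read from the data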;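 further: growth measured after 20 h incubation at 37 °C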
tolC growth inh: growth inhibitors of E. coli tolC mutant, primary screen, strain BW25113 ΔtolC::kan, 384-well; OD615; growth inhibition, % at 10 µM (by protocol); 2.2% of 65,000 active;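 active means growth inhibition at or above a cutoff equal to the mean over every tested compound plus 3 SD, cut at about 60% in these data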;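 further: growth measured after 20 h incubation at 37 °C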
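Signal: optical density read at 615 nm; Assay system: E. coli ΔtolC::kan strain BW25113; Times: 20 h incubation with compound, 37 °C; Dosing: 10 µM final, single dose.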
BAP1 inh: inhibitors of BAP1 deubiquitinase, primary screen, biochemical, Ub-AMC fluorescence, kinetic. calls only at 20 µM. 0.48% of 72,000 active. Ubiquitin carboxyl-terminal hydrolase BAP1 (Homo sapiens), Q92560. recombinant BAP1, Ub-AMC hydrolysis fluorescence kinetic; stronger effect = lower value;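 active means activity remaining at or below 50% of control, provided the compound also passes the data quality filters; inactive means the rest, including low values that fail the filters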;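 further: 100% = DMSO wells rate and 0% = substrate alone blank rate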
Target sequence (Q92560 whole entry, looked up): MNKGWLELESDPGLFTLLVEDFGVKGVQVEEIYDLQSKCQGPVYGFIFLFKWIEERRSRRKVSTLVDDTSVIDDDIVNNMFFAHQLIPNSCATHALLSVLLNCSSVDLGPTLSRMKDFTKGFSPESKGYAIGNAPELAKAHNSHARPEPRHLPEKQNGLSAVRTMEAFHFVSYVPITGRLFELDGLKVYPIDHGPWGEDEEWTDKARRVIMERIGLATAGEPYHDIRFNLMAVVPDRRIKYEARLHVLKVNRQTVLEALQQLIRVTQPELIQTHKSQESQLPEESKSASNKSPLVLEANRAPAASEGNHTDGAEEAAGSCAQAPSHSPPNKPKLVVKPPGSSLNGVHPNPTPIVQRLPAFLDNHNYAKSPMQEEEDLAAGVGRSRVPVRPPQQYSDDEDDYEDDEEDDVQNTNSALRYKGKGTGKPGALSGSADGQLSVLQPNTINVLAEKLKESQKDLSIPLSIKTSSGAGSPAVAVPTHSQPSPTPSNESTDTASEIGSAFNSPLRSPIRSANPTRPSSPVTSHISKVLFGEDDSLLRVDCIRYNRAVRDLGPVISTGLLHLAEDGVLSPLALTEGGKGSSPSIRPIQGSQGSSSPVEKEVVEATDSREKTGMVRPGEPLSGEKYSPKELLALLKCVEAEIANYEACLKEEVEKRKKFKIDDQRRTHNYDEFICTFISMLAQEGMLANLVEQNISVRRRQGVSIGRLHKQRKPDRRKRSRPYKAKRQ
Hsp90 inh: tumor Hsp90 inhibitors, primary screen, cell lysate, fluorescence polarization, NCI-N417 lysate; Cy3B-geldanamycin FP displacement; inhibition, % at 30 µM; 0.35% of 64,000 active; AID 429, 2006; Heat shock protein HSP 90-alpha (Homo sapiens), P07900;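 active means inhibition above 50%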;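 further: 0% = tracer plus lysate wells and 100% = tracer alone without lysate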
* marks the source's active call; other numbers are inactive results; i = inactive; · = no result shown; + = active, no number.

SMILES	M1 ag	M1 antag	Ecoli WT expand	tolC growth inh	BAP1 inh	Hsp90 inh
Cc1c(C(c2ccc([N+](=O)[O-])o2)c2c(C)n(C)n(-c3ccccc3)c2=O)c(=O)n(-c2ccccc2)n1C	·	·	·	·	i	·
CC1CCC2C(C1)c1sc(=O)[nH]c1SC2(C)C (stereo not given)	0.78	0.44	14	63*	i	2
Cc1ccc2oc(=O)c3cnn(CC(=O)N4CCN(c5ccccc5)CC4)c3c2c1	·	·	4	·	·	·
O=C(c1noc2c1CCc1ccccc1-2)N1CCCc2ccccc21	1.2	-0.12	-10	99*	i	-7
COc1cccc(-c2cc(C(=O)Nc3c(C)nn(Cc4ccccc4C)c3C)no2)c1	-0.71	-0.48	-6	71*	i	-2
CCCOC(=O)/C(C(N)=NCc1ccccc1)=C(\O)OCCC	-0.85	0.45	13	62*	i	-1
O=C(O)CCC(=O)N1CCc2cc(S(=O)(=O)NC3CCCC3)ccc21	-0.77	·	4	-7	i	-2
N#Cc1cccc(NC(=O)N2CCC(c3nc4c(nnn4Cc4cccc(Cl)c4)c(=O)[nH]3)CC2)c1	-0.46	-0.36	-10	-9	i	-2
O=S(=O)(Nc1nc2ccccc2nc1NCc1ccco1)c1ccccc1	-1.3	-0.054	1	71*	·	-3
O=C(CN1CCOCC1)N1CCN(S(=O)(=O)c2ccccc2)C1c1ccccc1 (stereo not given)	0.41	0.39	-6	-17	i	-5
COc1cc(C2C(C(=O)OC3CCCC3)=C(C)NC3=C2C(=O)CCC3)cc(OC)c1O (stereo not given)	·	·	·	·	i	·
Cc1ccc2[nH]c3c(c2c1)CCC3=O	0.79	-0.77	2	-2	i	-3
O=C(CN1CCOCC1)Nc1nc(-c2ccc3c(c2)CCN3S(=O)(=O)c2ccccc2)cs1	-0.91	0.091	-10	8	i	2
COc1cccc(/C=N/n2c(SC)nnc2-c2ccccc2)c1O	7.2*	-1	10	12	i	0
CCN(CC)C(=O)C(C)OC(=O)COc1ccc(Cl)cc1C (stereo not given)	-0.37	1.9*	-1	-4	i	-7
COc1ccc(-n2nc(C(=O)Nc3ccc(OC)c(OC)c3)c3c4ccccc4n(C)c3c2=O)cc1	·	·	-19	·	·	·
Cc1ccc2nc(-c3ccc(N=Cc4ccccc4)cc3)sc2c1	·	·	·	·	i	·
COc1cccc(CNc2ccc(N3CCCCC3)cc2)c1OC	-0.017	-1.1	4	8	i	6
C/C(NCc1ccccc1)=C(\C#N)C(=O)NCc1ccccc1	·	·	3	·	·	·
COc1cccc(-c2nc(N3CCC(C)CC3)c3ccccc3n2)c1O	-0.62	2.2*	-8	13	·	2
Nc1nonc1N1CCCCC1	-0.33	-2	5	-2	i	72*
CN(C1CCCCC1)S(=O)(=O)c1ccc(NC(=O)c2ccc(Br)o2)cc1	-0.017	0.004	-7	70*	i	1
CCCCc1ccc(NC(=O)COc2cccc(Cl)c2)cc1	·	·	·	·	i	·
CC(C)COC(=O)c1ccc(NC(=O)CCN2C(=O)c3ccccc3C2=O)cc1	·	·	·	·	i	·
NC(N)=N/N=C/c1ccc(OCc2ccccc2)cc1	·	·	99*	·	·	·
SMILES	M1 ag	M1 antag	Ecoli WT expand	tolC growth inh	BAP1 inh	Hsp90 inh
COCc1nnc(NC(=O)c2ccc(S(=O)(=O)N(C)C3CCCCC3)cc2)o1	0.14	0.43	6	95*	i	3
CC1CC(C)CN(c2ncnc3c2cnn3Cc2ccc(Cl)cc2)C1 (stereo not given)	-1.1	0.49	-22	81*	i	-1
CCn1c(C(=O)N2CCC(Cc3ccccc3)CC2)cc2sccc21	-0.17	-0.0083	1	80*	i	2
CCOCCOC(=O)C1=C(C)NC(=O)NC1c1ccc(C)cc1 (stereo not given)	·	·	·	·	i	·
C=CCn1c(=S)oc2ccccc21	·	·	·	·	i	·
CCCCC(=O)Nc1ccc(C(=O)N2CCN(c3ccccc3OC)CC2)cc1	-0.051	3.4*	-1	25	i	-3
Cc1nc2ccc(NC(=O)N3CCSCC3)cc2nc1C	0.4	0.55	7	-7	·	-3
CCc1ccccc1N(CC)C(=O)CCc1nc(-c2ccc(C)cc2)no1	-0.26	0.079	3	95*	i	1
c1ccc(-c2nc(N3CCCCCC3)nc(-n3ccnc3)n2)cc1	0.18	-0.0079	3	98*	i	1
c1ccc2c(c1)oc1c(N3CCN(Cc4ccc5c(c4)OCO5)CC3)ncnc12	0.78	-2.5	-15	100*	i	0
Cc1cc(N2CCCCCC2)nc2ccccc12	·	·	16	·	·	·
COC(=O)c1ccc2c(c1)C(C)(C)C1(C=Cc3cc([N+](=O)[O-])ccc3O1)N2C (stereo not given)	·	·	·	·	i	·
CCCCCCC(=O)N1CCC(c2nc3c(nnn3Cc3ccccc3Cl)c(=O)[nH]2)CC1	0.66	0.38	2	100*	i	1
CCOC(=O)N1CCN(C(=O)CCNS(=O)(=O)c2cc(Br)cnc2N)CC1	1.1	-0.79	-7	-13	i	-4
CC1=CCC(COC(=O)Nc2ccccc2)CC1 (stereo not given)	0.37	-0.04	14	98*	i	-1
CCOc1ccc(N2CC(O)Cn3c2nc2c3c(=O)[nH]c(=O)n2C)cc1 (stereo not given)	·	·	·	·	i	·
Cc1ccc(-c2nnc3sc(CCc4ccccc4)nn23)cc1	·	·	-4	67*	·	-5
Cc1cccc(C)c1OCC(=O)Nc1cccc(NC(=O)c2ccco2)c1	-0.11	0.58	-14	38	i	-4
CCCn1c(=NC(=O)c2ccncc2)c(C#N)cc2c(=O)n3cccc(C)c3nc21	20*	0.43	·	15	i	-13
Nc1c(C(O)(C(F)(F)F)C(F)(F)F)ccc2ccccc12	0.52	0.0031	21	31	+	2
N#Cc1c(N2CCCC2)nc(N)c2c(N)nc(N3CCCC3)cc12	-0.6	0.12	-3	0	i	77*
Cc1ccc2nc3c(cc(C#N)c(=N)n3CC3CCCO3)c(=O)n2c1 (stereo not given)	9*	-1.4	·	-7	i	2
CCCc1[nH][nH]c(=O)c1C(c1ccccc1)C(C#N)C#N (stereo not given)	0.024	1.2*	3	2	i	2
N#CCCn1nnc2ccccc21	-0.33	-0.72	-2	-23	i	-3
CCn1cc(Br)c(C(=O)Nc2ccc(C(=O)OC(C)C)cc2)n1	-0.17	-0.92	2	67*	i	-6
CC1=C(C(=O)OCC2CCCCC2)C(c2cccc(Br)c2)NC(=O)N1 (stereo not given)	·	·	·	·	i	·
